Experiments:
Serine protease 1 = Serine protease 1 (Homo sapiens, UniProt P07477); assay: Inhibition of human trypsin and the control activity being 7.3 umol/min/mg; conditions: read-out: I50
[1] = Lethal dose that produces death in 50% of mice within 24 hr after acute treatment; assay type: toxicity, organism-based; conditions: mouse, in vivo
Procedure, shortened: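 Mature male Swiss Webster albino mice, minimum body weight 25 g; compounds suspended in 5% gum acacia and given as a single intraperitoneal injection at 0.1 mL/10 g body weight. Deaths scored within 24 h. LD50 taken from dose-response curves by the Litchfield and Wilcoxon method, with 95% confidence limits.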

Acrosin = Acrosin (Homo sapiens, UniProt P10323); assay: Inhibition of human acrosin and control activity being 11.3 umol/min/mg; conditions: read-out: I50
Sequence of Acrosin (P10323 20-42 limits assumed): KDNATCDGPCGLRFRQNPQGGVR
Sequence of Acrosin (P10323 43-343 limits assumed): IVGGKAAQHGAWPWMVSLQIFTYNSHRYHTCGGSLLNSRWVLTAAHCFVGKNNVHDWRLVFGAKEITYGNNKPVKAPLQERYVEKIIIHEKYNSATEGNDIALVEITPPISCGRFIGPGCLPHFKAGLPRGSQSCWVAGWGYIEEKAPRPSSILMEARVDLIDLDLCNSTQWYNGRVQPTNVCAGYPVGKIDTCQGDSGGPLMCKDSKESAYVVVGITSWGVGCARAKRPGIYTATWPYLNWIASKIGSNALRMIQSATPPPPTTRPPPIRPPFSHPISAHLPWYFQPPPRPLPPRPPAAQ

Sequence of Serine protease 1 (P07477 whole entry): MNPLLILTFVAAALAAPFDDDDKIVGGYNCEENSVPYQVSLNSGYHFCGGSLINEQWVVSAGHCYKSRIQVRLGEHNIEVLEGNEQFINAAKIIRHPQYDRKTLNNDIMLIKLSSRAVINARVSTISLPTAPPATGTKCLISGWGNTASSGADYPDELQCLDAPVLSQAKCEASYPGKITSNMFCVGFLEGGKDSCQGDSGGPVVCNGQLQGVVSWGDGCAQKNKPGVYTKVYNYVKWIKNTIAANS

IC50 (Serine protease 1) [nM] | IC50 (Acrosin) [nM] | SMILES | LD50 at 24 h [1] [mg/kg]
87.6 | 27.3 | COc1ccccc1OC(=O)c1ccc(NC(=N)N)cc1 | –
92.2 | 38.5 | N=C(N)Nc1ccc(C(=O)Oc2cccc(C(F)(F)F)c2)cc1 | –
22.3 | 11.4 | CCCCOc1ccc(OC(=O)c2ccc(NC(=N)N)cc2)cc1 | –
3.9 | 3.5 | N=C(N)Nc1ccc(C(=O)Oc2ccc(Br)cc2)cc1 | –
19 | 16.3 | COc1ccc(OC(=O)c2ccc(NC(=N)N)cc2)cc1 | –
16.4 | 33 | N=C(N)Nc1ccc(C(=O)Oc2ccc(C(F)(F)F)cc2)cc1 | –
8.2 | 3 | N=C(N)Nc1ccc(C(=O)Oc2ccc(Cl)cc2)cc1 | –
16.5 | 17.6 | COc1cccc(OC(=O)c2ccc(NC(=N)N)cc2)c1 | –
19.5 | 3.3 | Cc1ccc(OC(=O)c2ccc(NC(=N)N)cc2)cc1 | –

More lines, now with the values behind:

SMILES | IC50 (Serine protease 1) [nM] | IC50 (Acrosin) [nM] | LD50 at 24 h [1] [mg/kg]
Cl.N=C(N)Nc1ccc(C(=O)Oc2ccccc2C(N)=O)cc1 | 300 | 300 | > 1000
COC(=O)c1ccccc1OC(=O)c1ccc(NC(=N)N)cc1 | 65 | 12.9 | 750
N#Cc1ccc(OC(=O)c2ccc(NC(=N)N)cc2)cc1 | 1.6 | 1.2 | –
Cc1ccc(C(C)C)c(OC(=O)c2ccc(NC(=N)N)cc2)c1.Cc1ccc(S(=O)(=O)O)cc1 | 500 | 300 | > 2000
CCOC(=O)c1ccc(OC(=O)c2ccc(NC(=N)N)cc2)cc1.Cl | 1.6 | 9.3 | 300
CC(C)(C)c1ccc(OC(=O)c2ccc(NC(=N)N)cc2)cc1 | 17.1 | 28.5 | –
N#Cc1cccc(OC(=O)c2ccc(NC(=N)N)cc2)c1 | 3.8 | 7.2 | –
N=C(N)Nc1ccc(C(=O)Oc2ccccc2)cc1 | 23.4 | 5.6 | –
COC(=O)c1cccc(OC(=O)c2ccc(NC(=N)N)cc2)c1 | 27.1 | 5.4 | –
CCCCCCc1ccc(OC(=O)c2ccc(NC(=N)N)cc2)cc1O | 18.5 | 99.7 | 620
CC(=O)Nc1ccc(OC(=O)c2ccc(NC(=N)N)cc2)cc1.Cl | 23.7 | 8 | 850
Cl.N=C(N)Nc1ccc(C(=O)Oc2cccc3cccnc23)cc1 | 27.7 | 19.8 | 240
C=CCc1ccc(OC(=O)c2ccc(NC(=N)N)cc2)c(OC)c1 | 8.4 | 13.7 | 870
CC(C)c1ccc(OC(=O)c2ccc(NC(=N)N)cc2)cc1 | 17.2 | 6.6 | –
COC(=O)c1ccc(OC(=O)c2ccc(NC(=N)N)cc2)cc1.Cl | 1.5 | 0.67 | 235
